The values below come from ChEMBL document CHEMBL5696442, “Discovery of type II inhibitors of TGFβ-activated kinase 1 (TAK1) and mitogen-activated protein kinase kinase kinase kinase 2 (MAP4K2)” (J Med Chem, 2015).

Experiment [1] addresses Ribosomal protein S6 kinase alpha-3 (Homo sapiens) (UniProt P51812). Kind of experiment: Inhibition of RSK2 domain 1 Lys2 labeling site harbouring DLKPENILLDEEGHIKLTDFGLSK in human Huh-7 cell lysate at 1 uM by KiNativ Profiling analysis relative to control. In kind it is subcellular.
For experiment [2], the target named is Calcium/calmodulin-dependent protein kinase type II subunit alpha (Homo sapiens) (UniProt Q9UQM7). Kind of experiment: Inhibition of CaMK2a Lys2 labeling site in human Huh-7 cells at 1 uM by KiNativ Profiling analysis relative to control. In kind it is cell-based.
Experiment [3] deals with Epidermal growth factor receptor (Homo sapiens), P00533 [UNDEFINED MUTATION]. Kind of experiment: Inhibition of EGFR L747-E749del/A750P mutant (unknown origin) at 1 uM by Ambit Kinomescan binding assay relative to control.
The target of experiment [4] is Ribosomal protein S6 kinase alpha-1 (Homo sapiens) (UniProt Q15418). Put plainly: Inhibition of C-terminal RSK1 kinase domain 2 (unknown origin) at 1 uM by Ambit Kinomescan binding assay relative to control. The essentials:
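In vitro ATP-site competition binding assay against a panel of over 420 kinases (KinomeScan), with compound tested at 10 or 1 μM.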

Experiment [5] has as its target Mitogen-activated protein kinase kinase kinase 12 (Homo sapiens) (UniProt Q12852). Kind of experiment: Inhibition of DLK Lys2 labeling site harbouring in human A-375 cells at 0.5 uM by KiNativ Profiling analysis relative to control.
Experiment [6] concerns the target Cyclin-dependent kinase 9 (Homo sapiens) (UniProt P50750). Put plainly: Inhibition of CDK9 Lys2 labeling site in human A-375 cells at 0.5 uM by KiNativ Profiling analysis relative to control. In kind it is cell-based.
For experiment [7], the target named is Cyclin-dependent kinase 18 (Homo sapiens) (UniProt Q07002). Put plainly: Inhibition of PCTK3 (unknown origin) at 10 uM by Ambit Kinomescan binding assay relative to control.
Experiment [8] addresses T1, Mitogen-activated protein kinase kinase kinase 5 (Homo sapiens) (UniProt Q99683).
T1 sequence (whole entry): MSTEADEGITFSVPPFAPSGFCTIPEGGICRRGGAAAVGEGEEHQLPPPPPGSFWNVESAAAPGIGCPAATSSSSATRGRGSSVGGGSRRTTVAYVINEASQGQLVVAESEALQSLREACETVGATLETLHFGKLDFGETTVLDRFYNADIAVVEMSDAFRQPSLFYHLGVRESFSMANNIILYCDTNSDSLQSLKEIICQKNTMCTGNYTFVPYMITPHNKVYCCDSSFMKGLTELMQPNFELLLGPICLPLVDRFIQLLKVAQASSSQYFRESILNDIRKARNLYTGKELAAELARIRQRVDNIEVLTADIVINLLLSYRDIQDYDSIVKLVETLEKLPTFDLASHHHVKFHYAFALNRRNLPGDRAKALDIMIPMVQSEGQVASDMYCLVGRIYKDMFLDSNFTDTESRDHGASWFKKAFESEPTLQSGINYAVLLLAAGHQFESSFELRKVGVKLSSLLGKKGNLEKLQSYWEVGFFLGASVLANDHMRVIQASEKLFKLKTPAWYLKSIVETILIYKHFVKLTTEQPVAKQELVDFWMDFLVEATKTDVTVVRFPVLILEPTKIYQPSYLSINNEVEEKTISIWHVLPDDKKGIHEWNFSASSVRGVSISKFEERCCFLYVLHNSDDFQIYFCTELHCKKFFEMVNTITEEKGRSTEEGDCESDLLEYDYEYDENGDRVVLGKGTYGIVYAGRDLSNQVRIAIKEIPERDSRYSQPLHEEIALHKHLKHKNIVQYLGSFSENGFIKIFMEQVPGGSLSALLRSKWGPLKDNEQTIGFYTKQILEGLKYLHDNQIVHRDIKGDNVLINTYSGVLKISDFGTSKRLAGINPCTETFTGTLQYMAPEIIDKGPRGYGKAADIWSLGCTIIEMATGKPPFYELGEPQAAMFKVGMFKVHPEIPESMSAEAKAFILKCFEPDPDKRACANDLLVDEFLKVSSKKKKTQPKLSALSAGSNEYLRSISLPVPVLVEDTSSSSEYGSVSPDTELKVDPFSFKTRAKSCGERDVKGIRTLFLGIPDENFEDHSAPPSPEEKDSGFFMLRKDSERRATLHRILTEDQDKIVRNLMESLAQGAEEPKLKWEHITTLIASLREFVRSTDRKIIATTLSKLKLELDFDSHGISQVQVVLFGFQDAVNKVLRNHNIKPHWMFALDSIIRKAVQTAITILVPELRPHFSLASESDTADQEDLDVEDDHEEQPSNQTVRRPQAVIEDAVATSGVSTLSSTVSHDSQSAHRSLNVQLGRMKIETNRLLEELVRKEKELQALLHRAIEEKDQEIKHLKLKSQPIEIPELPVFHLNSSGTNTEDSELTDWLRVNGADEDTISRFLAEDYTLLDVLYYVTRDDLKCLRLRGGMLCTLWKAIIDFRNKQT
Kind of experiment: Inhibition of MAP3K5 Lys1 labeling site harbouring IAIKEIPERDSR in human A-375 cells at 0.05 uM by KiNativ Profiling analysis relative to control. In kind it is cell-based.

Experiment [9] addresses T2, Serine/threonine-protein kinase Chk1 (Homo sapiens) (UniProt O14757).
T2 sequence (whole entry): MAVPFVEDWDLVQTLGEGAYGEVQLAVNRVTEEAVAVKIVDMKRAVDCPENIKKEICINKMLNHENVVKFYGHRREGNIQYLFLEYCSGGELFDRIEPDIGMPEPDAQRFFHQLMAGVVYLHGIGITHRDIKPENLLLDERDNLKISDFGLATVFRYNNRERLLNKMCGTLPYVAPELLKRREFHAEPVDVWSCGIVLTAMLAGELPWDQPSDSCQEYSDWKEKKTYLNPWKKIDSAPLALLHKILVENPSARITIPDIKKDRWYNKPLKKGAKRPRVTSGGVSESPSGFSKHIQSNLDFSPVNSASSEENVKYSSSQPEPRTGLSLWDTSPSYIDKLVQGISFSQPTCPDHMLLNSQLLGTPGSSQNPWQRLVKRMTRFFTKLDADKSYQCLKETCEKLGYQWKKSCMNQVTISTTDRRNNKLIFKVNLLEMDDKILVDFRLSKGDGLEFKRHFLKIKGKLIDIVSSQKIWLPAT
Kind of experiment: Inhibition of CHK1 Lys2 labeling site harbouring DIKPENLLLDERDNLK in human A-375 cells at 0.5 uM by KiNativ Profiling analysis relative to control. In kind it is cell-based.

Experiment [10] has as its target Tyrosine-protein kinase CSK (Homo sapiens, UniProt P41240). Kind of experiment: Inhibition of CSK ACT labeling site harbouring VSDFGLTKEASSTQDTGKLPVKWTAPEALR in human A-375 cells at 5 uM by KiNativ Profiling analysis relative to control. In kind it is cell-based.
For experiment [11], the target named is Misshapen-like kinase 1 (Homo sapiens) (UniProt Q8N4C8). Kind of experiment: Inhibition of ZC3/MINK Lys2 labeling site in human A-375 cells at 5 uM by KiNativ Profiling analysis relative to control. In kind it is cell-based.
For experiment [12], the target named is ALK tyrosine kinase receptor (Homo sapiens) (UniProt Q9UM73). Kind of experiment: Inhibition of ALK (unknown origin) at 10 uM by Ambit Kinomescan binding assay relative to control; values are per cent of control.

Chain of Calcium/calmodulin-dependent protein kinase type II subunit alpha (Homo sapiens) (Q9UQM7 whole entry): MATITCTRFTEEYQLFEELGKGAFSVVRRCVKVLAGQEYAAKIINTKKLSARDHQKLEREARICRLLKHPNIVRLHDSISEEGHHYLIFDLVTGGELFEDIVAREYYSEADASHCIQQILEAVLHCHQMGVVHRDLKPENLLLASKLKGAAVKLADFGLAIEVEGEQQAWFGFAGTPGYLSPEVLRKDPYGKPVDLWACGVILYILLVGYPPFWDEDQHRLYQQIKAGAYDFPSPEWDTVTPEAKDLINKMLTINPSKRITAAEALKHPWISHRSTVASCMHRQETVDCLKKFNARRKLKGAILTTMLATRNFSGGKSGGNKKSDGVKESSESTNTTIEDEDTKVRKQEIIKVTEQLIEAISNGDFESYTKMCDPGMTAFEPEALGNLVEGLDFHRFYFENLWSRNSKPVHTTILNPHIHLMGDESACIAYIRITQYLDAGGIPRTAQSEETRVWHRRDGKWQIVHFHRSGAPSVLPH
Chain of Epidermal growth factor receptor (Homo sapiens), P00533 [UNDEFINED MUTATION] (P00533 whole entry, looked up, stated change not applied, the tested form may be a part): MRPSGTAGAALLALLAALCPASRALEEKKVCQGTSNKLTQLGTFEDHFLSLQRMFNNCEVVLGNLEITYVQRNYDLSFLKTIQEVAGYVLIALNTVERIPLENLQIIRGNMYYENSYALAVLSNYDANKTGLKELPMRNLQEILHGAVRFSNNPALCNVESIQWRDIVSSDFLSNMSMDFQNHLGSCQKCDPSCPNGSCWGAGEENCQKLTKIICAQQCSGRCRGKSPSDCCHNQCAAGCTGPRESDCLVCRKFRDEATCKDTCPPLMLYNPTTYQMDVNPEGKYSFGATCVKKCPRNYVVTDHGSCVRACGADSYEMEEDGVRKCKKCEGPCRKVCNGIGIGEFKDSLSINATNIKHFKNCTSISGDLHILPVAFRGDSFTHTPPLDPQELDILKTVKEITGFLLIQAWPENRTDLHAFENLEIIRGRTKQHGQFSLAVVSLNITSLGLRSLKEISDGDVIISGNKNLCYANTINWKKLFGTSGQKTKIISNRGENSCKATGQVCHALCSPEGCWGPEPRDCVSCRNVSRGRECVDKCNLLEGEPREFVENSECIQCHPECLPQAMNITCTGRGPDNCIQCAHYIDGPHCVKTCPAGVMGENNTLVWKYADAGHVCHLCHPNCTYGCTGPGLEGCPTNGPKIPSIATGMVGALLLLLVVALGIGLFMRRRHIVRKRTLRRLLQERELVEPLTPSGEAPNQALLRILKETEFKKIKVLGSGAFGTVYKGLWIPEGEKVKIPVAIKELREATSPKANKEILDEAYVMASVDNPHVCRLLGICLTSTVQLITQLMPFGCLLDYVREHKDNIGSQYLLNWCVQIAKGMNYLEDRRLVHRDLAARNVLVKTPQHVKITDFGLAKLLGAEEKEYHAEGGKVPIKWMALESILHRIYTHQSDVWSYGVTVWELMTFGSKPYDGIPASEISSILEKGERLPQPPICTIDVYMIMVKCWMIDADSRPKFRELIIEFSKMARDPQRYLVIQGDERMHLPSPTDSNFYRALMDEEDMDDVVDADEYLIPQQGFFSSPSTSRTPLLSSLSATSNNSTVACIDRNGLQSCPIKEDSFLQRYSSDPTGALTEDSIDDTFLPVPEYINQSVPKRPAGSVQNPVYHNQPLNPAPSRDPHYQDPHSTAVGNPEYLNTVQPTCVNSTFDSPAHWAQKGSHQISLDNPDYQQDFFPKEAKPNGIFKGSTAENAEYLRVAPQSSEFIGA
Chain of Misshapen-like kinase 1 (Homo sapiens) (Q8N4C8 whole entry, looked up): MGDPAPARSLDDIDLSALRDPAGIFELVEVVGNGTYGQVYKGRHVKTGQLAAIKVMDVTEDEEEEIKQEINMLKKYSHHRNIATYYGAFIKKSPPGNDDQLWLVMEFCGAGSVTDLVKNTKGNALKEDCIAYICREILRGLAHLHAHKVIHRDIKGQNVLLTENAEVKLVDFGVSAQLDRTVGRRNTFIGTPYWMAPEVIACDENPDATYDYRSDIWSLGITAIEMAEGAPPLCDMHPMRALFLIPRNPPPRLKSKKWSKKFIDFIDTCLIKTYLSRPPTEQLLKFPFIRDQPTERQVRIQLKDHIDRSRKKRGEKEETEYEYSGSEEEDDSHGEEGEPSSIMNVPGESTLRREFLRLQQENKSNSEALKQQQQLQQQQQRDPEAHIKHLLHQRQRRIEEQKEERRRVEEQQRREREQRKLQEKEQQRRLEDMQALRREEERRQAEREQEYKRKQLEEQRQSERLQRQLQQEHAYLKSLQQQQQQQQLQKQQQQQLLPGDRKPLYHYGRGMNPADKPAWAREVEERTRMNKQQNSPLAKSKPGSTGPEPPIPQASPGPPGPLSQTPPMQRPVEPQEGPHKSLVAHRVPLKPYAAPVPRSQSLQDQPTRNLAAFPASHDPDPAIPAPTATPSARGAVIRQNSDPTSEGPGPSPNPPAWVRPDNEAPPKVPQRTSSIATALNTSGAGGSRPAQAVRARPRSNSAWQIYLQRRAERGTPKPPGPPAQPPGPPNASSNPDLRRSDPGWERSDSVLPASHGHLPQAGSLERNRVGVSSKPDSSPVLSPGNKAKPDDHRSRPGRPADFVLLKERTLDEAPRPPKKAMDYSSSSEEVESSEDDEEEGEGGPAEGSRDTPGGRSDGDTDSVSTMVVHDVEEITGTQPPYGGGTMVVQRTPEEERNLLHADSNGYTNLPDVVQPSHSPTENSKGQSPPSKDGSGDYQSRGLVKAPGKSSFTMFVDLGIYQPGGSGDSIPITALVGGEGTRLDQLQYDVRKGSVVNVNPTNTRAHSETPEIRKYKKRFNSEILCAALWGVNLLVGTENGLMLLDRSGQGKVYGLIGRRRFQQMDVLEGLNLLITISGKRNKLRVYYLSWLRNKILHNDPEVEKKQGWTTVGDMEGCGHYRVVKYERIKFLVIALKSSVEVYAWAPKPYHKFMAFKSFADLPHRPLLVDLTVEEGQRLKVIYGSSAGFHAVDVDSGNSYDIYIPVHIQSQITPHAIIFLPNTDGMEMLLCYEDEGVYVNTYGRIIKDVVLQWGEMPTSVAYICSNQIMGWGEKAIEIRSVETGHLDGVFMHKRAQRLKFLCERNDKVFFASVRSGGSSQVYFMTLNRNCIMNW
Chain of Tyrosine-protein kinase CSK (P41240 2-450 limits assumed): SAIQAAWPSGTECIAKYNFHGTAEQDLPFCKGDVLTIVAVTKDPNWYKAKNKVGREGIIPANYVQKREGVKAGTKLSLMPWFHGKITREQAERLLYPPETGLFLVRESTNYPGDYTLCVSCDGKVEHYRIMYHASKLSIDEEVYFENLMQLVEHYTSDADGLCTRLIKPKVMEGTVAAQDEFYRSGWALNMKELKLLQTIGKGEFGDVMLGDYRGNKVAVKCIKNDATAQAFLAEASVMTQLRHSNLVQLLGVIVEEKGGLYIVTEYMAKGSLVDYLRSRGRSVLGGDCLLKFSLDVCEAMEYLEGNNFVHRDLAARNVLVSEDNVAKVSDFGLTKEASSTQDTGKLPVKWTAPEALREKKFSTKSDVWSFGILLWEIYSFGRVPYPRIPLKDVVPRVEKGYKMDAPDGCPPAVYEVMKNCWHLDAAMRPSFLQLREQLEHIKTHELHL
Chain of Cyclin-dependent kinase 18 (Homo sapiens) (Q07002 whole entry): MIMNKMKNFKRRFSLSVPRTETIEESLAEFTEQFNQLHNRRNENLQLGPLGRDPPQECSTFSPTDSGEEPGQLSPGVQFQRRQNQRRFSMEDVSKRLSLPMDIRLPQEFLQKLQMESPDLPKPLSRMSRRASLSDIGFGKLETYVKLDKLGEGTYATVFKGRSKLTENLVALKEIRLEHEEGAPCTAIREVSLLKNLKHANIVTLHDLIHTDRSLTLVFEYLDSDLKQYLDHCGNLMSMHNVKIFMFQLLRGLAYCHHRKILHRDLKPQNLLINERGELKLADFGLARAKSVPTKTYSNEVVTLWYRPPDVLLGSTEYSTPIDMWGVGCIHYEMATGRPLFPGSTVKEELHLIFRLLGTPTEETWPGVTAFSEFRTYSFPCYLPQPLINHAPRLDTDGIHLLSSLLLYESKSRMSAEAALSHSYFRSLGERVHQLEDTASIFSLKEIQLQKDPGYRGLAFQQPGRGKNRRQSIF
Chain of Mitogen-activated protein kinase kinase kinase 12 (Homo sapiens) (Q12852 whole entry, looked up): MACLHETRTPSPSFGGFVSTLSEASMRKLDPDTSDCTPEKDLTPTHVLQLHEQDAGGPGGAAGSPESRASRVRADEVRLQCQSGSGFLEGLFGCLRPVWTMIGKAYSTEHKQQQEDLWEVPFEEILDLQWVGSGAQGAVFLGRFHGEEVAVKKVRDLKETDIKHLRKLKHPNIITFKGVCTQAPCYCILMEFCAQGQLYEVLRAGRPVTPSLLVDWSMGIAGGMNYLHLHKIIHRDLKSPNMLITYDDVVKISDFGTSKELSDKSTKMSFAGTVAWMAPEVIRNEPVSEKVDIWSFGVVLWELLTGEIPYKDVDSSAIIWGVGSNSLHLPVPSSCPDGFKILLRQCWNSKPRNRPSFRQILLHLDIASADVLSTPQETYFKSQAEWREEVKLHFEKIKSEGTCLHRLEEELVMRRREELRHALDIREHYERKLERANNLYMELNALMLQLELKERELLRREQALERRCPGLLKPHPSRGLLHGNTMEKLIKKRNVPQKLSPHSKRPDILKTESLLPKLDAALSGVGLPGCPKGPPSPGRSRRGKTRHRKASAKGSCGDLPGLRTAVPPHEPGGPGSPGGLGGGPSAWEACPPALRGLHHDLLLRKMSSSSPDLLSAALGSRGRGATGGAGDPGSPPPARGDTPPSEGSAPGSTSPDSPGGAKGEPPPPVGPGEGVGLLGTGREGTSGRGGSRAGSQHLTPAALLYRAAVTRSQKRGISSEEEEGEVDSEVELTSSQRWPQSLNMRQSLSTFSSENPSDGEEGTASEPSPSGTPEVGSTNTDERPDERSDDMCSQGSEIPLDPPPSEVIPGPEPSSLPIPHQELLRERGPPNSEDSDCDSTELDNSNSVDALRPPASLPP

Usually inhibition stands for the relative decrease from the control value, in per cent. Consider `CNc1cc(Oc2cc(C(=O)Nc3cc(N4CCN(C)CC4)cc(C(F)(F)F)c3)ccc2C)ncn1`, for which the inhibition in experiment [1] came to 3.1%; in experiment [2], 20.3%.

`CCN1CCN(Cc2ccc(NC(=O)c3ccc(C)c(/C=C/c4cnc5[nH]ccc5c4OC)c3)cc2C(F)(F)F)CC1`: the inhibition in experiment [3] turned out to be 3%; in experiment [4], 50%; in experiment [5], 0.8%; in [6] it was 1.5%.

As to `CCN1CCN(Cc2ccc(NC(=O)c3ccc(C)c(Oc4ccnc5[nH]ccc45)c3)cc2C(F)(F)F)CC1`, the inhibition is 1.8% in experiment [7]; -3.3% in experiment [8]; 41.1% in experiment [9]; 57.7% in [10]; 92.7% in experiment [11]. The molecule further registered a percent of control in experiment [12] of 0.55%.
